From ChEMBL document CHEMBL4706672 (J Med Chem, 2021)
The source made the active and inactive calls. The calls are words filed in the database; no cut-off is given here.

Experiments:
[1] = target: Protein cereblon/Melanoma-associated antigen D1 (Homo sapiens) (UniProt Q96SW2+Q9Y5V3); experiment: Protac activity at CRBN/MAGED1 in human BxPC-3 cells assessed as MAGED1 degradation incubated for 16 hrs by proteomic analysis; assay type: cell-based
Method in brief: (§1)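 TMT 10plex proteomics. […] Samples (75 μg) were reduced with DTT, alkylated with 2-chloroacetamide, acetone-precipitated, trypsin-digested overnight at 37 °C and TMT-labeled for LC-MS/MS relative quantitation.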

[2] = Upregulation of ceramide glucosyltransferase protein levels in human BxPC-3 cells incubated for 16 hrs by proteomic analysis; assay type: functional
Method in brief: (§2)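 BxPC-3 cells exposed to compound (2 μM) or DMSO control for 16 h, then lysed in RIPA buffer at 4 °C. Protein quantified by BCA; 75 μg per sample. TMT 10plex labeling: DTT reduction (1 h, 55 °C), 2-chloroacetamide alkylation (30 min, RT), acetone precipitation, overnight trypsin digestion at 37 °C, then LC-tandem MS relative quantitation. Control and treated samples run in triplicate.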

BXPC-3 [3] = experiment: Antiproliferative activity against human BxPC-3 cells assessed as reduction in cell viability incubated for 3 days by MTT assay; assay type: functional, cell-based; conditions: BXPC-3, 72 h
[4] = Upregulation of AP-1 protein levels in human BxPC-3 cells incubated for 16 hrs by proteomic analysis; assay type: functional
Method in brief: (§3)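 BxPC-3 cells exposed 16 h in triplicate (control, PROTAC) or duplicate (other arms); lysed in RIPA at 4 °C, 75 μg protein per sample. Reduced with DTT (1 h, 55 °C), alkylated with 2-chloroacetamide, acetone-precipitated, trypsin-digested overnight at 37 °C, TMT 10plex labelled, relative quantitation by LC-tandem MS.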

[5] = target: Signal transducer and activator of transcription 3 (Homo sapiens) (UniProt P40763); experiment: Inhibition of STAT3 phosphorylation in human BxPC-3 cells at 1 uM after 16 hrs by western blot analysis; assay type: cell-based
Method in brief: (§4)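 Cells were seeded in 6-well plates (BxPC-3 500 × 10^3, MIA PaCa-2 200 × 10^3 cells/well) and exposed to compound for 16 h. Lysis was at 4 °C by sonication in Tris/NaCl/Triton/SDS buffer, pH 7.4, with protease and phosphatase inhibitors. Lysates were run on SDS-PAGE, transferred to PVDF and probed for STAT3, pSTAT3 and NQO1 with GAPDH as loading control. Immunoblots were imaged on an Odyssey system.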

[6] = target: Protein cereblon/Protein FAM3C (Homo sapiens) (UniProt Q96SW2+Q92520); experiment: Protac activity at CRBN/FAM3C in human BxPC-3 cells assessed as FAM3C degradation incubated for 16 hrs by proteomic analysis; assay type: cell-based; method in brief: as §1
BXPC-3 [7] = experiment: Reduction in NQO1 expression in human BxPC-3 cells at 2 to 6 uM incubated for 12 hrs in presence of proteasome inhibitor MG132 by western blot analysis; assay type: functional, cell-based; conditions: dose 2-6 µM
Method in brief: (§5)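 Immunoblot of BxPC-3 cells given a 2 h pretreatment with MG132 at 10 μM, then test agent for 12 h. Cell lysis, BCA assay, SDS-PAGE/PVDF, probed for STAT3, pSTAT3 and NQO1 with GAPDH as reference.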

[8] = Upregulation of ZNF430 protein levels human BxPC-3 cells incubated for 16 hrs by proteomic analysis; assay type: functional; method in brief: as §2
[9] = target: Protein cereblon/Ubiquitin carboxyl-terminal hydrolase 8 (Homo sapiens) (UniProt P40818+Q96SW2); experiment: Protac activity at CRBN/USP8 in human BxPC-3 cells assessed as USP8 degradation incubated for 16 hrs by proteomic analysis; assay type: cell-based; method in brief: as §3
[10] = target: T1, Protein cereblon/E3 ubiquitin-protein ligase ZFP91 (Homo sapiens, UniProt Q96SW2+Q96JP5); experiment: Protac activity at CRBN/ZFP91 in human BxPC-3 cells assessed as induction of ZF91 degradation incubated for 16 hrs by western blot analysis; assay type: cell-based
Method in brief: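 BxPC-3 cells treated for 4, 16 or 24 h across a concentration series. ZFP91 immunoblotted against GAPDH; bands quantified by densitometry, DC50 calculated from dose-response curves of the densitometry.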

MIA PaCa-2 = experiment: Effect on NQO1 expression in human MIA PaCa-2 cells at […] to 1 uM incubated for 16 hrs by western blot analysis; assay type: functional, cell-based; conditions: dose 0.5-1 µM; method in brief: as §4
[11] = target: Protein cereblon/WD repeat- and FYVE domain-containing protein 4 (Homo sapiens) (UniProt Q96SW2+Q6ZS81); experiment: Protac activity at CRBN/WDFY4 in human BxPC-3 cells assessed as WDFY4 degradation incubated for 16 hrs by proteomic analysis; assay type: cell-based; method in brief: as §3
[12] = target: Protein cereblon/SOSS complex subunit B1 (Homo sapiens) (UniProt Q96SW2+Q9BQ15); experiment: Protac activity at CRBN/NABP2 in human BxPC-3 cells assessed as NABP2 degradation incubated for 16 hrs by proteomic analysis; assay type: cell-based; method in brief: as §1
[13] = Upregulation of IL1RL1 protein levels in human BxPC-3 cells incubated for 16 hrs by proteomic analysis; assay type: functional; method in brief: as §3
[14] = Upregulation of ECM1 protein levels in human BxPC-3 cells incubated for 16 hrs by proteomic analysis; assay type: functional; method in brief: as §3
[15] = target: Protein cereblon/Serine/threonine-protein kinase PLK1 (Homo sapiens) (UniProt P53350+Q96SW2); experiment: Protac activity at CRBN/PLK1 in human BxPC-3 cells assessed as PKL1 degradation incubated for 16 hrs by proteomic analysis; assay type: cell-based; method in brief: as §1
[16] = target: Protein cereblon/E3 SUMO-protein ligase NSE2 (Homo sapiens) (UniProt Q96SW2+Q96MF7); experiment: Protac activity at CRBN/NSMCE2 in human BxPC-3 cells assessed as NSMCE2 degradation incubated for 16 hrs by proteomic analysis; assay type: cell-based; method in brief: as §1
[17] = target: Protein cereblon/Signal transducer and activator of transcription 3 (Homo sapiens, UniProt P40763+Q96SW2); experiment: Protac activity at CRBN/STAT3 in human BxPC-3 cells assessed as decrease in STAT3 expression level at 2 to 6 uM incubated for 12 hrs in presence of proteasome inhibitor MG132 by western blot analysis; assay type: cell-based; conditions: dose 2-6 µM; method in brief: as §5
[18] = target: Protein cereblon/Endothelial differentiation-related factor 1 (Homo sapiens) (UniProt Q96SW2+O60869); experiment: Protac activity at CRBN/EDF1 in human BxPC-3 cells assessed as EDF1 degradation incubated for 16 hrs by proteomic analysis; assay type: cell-based; method in brief: as §1
[19] = target: Protein cereblon/Ubiquitin-conjugating enzyme E2 T (Homo sapiens) (UniProt Q96SW2+Q9NPD8); experiment: Protac activity at CRBN/UBE2T in human BxPC-3 cells assessed as UBE2T degradation incubated for 16 hrs by proteomic analysis; assay type: cell-based; method in brief: as §3
[20] = target: T1, Protein cereblon/E3 ubiquitin-protein ligase ZFP91; experiment: Protac activity at CRBN/ZFP91 in human BxPC-3 cells assessed as ZFP91 degradation incubated for 16 hrs by proteomic analysis; assay type: cell-based; method in brief: as §3
[21] = target: Protein cereblon/E3 ubiquitin-protein ligase DTX3L (Homo sapiens) (UniProt Q96SW2+Q8TDB6); experiment: Protac activity at CRBN/DTX3L in human BxPC-3 cells assessed as DTX3L degradation incubated for 16 hrs by proteomic analysis; assay type: cell-based; method in brief: as §1
[22] = target: Protein cereblon/Procollagen-lysine,2-oxoglutarate 5-dioxygenase 2 (Homo sapiens) (UniProt Q96SW2+O00469); experiment: Protac activity at CRBN/PLOD2 in human BxPC-3 cells assessed as PLOD2 degradation incubated for 16 hrs by proteomic analysis; assay type: cell-based; method in brief: as §1

Chain of Protein cereblon/Protein FAM3C (Homo sapiens) (Q92520 whole entry, looked up): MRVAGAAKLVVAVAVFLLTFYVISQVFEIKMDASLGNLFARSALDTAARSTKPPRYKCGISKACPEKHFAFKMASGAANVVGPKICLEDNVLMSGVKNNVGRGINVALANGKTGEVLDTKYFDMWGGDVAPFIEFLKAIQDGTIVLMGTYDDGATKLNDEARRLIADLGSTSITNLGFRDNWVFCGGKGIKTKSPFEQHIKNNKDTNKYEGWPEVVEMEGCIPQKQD
Chain of Protein cereblon/Protein FAM3C (Homo sapiens) (Q96SW2 whole entry, looked up): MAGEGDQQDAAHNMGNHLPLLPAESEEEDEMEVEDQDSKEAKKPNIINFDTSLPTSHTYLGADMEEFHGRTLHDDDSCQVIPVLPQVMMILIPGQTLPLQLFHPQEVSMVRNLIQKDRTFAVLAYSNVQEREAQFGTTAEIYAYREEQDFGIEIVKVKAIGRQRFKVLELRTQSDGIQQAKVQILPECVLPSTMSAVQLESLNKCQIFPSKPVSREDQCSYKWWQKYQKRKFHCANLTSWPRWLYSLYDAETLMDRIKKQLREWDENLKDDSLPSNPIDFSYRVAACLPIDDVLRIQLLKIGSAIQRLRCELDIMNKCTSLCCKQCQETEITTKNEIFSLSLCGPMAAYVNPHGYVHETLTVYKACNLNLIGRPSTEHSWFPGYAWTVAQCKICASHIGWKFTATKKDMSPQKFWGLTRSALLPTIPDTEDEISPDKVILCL
Chain of Protein cereblon/E3 SUMO-protein ligase NSE2 (Homo sapiens) (Q96MF7 whole entry, looked up): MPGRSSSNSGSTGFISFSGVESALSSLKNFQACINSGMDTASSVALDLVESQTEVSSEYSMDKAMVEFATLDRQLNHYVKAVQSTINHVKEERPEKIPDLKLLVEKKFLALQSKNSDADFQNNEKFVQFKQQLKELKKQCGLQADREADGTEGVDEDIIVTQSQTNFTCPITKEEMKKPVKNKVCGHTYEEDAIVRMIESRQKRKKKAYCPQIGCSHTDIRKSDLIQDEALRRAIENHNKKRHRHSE
Chain of Protein cereblon/E3 SUMO-protein ligase NSE2 (Homo sapiens) (Q96SW2 whole entry, looked up): as the sequence (Q96SW2 whole entry, looked up) above
Chain of Signal transducer and activator of transcription 3 (Homo sapiens) (P40763 whole entry): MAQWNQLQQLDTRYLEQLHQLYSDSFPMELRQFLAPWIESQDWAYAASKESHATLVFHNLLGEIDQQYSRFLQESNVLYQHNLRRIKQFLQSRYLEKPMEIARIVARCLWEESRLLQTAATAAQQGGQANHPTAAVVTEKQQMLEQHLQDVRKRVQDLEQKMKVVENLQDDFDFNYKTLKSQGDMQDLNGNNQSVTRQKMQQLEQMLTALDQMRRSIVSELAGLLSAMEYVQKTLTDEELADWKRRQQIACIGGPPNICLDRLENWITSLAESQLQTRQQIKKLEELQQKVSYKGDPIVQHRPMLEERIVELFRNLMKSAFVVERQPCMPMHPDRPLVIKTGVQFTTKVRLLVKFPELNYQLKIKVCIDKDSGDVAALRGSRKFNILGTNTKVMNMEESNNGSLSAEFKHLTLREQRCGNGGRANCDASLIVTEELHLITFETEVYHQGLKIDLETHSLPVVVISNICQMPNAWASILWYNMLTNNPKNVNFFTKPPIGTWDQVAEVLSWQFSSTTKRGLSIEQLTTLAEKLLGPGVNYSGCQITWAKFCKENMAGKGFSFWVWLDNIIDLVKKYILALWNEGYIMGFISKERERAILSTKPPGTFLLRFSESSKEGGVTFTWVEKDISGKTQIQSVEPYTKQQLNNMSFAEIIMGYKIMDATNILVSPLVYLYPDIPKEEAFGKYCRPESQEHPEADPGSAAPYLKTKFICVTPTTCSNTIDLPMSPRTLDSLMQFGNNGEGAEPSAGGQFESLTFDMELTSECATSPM
Chain of Protein cereblon/Ubiquitin carboxyl-terminal hydrolase 8 (Homo sapiens) (P40818 whole entry, looked up): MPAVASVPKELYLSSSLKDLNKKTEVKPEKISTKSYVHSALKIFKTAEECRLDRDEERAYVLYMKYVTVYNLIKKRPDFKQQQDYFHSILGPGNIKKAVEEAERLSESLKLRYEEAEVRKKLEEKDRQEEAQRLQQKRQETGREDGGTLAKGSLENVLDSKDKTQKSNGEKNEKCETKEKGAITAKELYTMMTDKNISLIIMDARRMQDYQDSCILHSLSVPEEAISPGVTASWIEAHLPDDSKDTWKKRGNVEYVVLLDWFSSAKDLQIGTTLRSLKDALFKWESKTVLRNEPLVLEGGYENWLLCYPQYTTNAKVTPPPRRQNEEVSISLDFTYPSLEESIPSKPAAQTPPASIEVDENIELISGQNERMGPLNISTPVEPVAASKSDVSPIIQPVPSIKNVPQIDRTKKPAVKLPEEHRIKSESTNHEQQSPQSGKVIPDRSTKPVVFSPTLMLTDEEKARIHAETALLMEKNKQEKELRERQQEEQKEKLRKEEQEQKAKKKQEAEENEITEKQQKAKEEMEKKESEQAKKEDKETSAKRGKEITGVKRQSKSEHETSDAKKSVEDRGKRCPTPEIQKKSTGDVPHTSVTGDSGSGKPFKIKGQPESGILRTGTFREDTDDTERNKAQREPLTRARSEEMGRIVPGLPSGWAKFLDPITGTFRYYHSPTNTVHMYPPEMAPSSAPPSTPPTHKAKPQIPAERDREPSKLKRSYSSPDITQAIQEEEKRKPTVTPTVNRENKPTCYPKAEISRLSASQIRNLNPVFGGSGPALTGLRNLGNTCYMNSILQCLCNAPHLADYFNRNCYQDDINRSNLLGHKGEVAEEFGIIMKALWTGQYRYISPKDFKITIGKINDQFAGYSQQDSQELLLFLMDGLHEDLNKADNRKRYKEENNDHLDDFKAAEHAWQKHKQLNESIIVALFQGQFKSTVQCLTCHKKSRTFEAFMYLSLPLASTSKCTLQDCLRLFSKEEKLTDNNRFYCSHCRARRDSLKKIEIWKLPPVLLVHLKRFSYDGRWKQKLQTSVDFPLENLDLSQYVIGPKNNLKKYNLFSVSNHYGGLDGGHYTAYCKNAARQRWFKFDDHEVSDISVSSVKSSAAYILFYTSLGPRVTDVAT
Chain of Protein cereblon/Ubiquitin carboxyl-terminal hydrolase 8 (Homo sapiens) (Q96SW2 whole entry, looked up): as the sequence (Q96SW2 whole entry, looked up) above
Chain of Protein cereblon/Serine/threonine-protein kinase PLK1 (Homo sapiens) (P53350 2-603 limits assumed): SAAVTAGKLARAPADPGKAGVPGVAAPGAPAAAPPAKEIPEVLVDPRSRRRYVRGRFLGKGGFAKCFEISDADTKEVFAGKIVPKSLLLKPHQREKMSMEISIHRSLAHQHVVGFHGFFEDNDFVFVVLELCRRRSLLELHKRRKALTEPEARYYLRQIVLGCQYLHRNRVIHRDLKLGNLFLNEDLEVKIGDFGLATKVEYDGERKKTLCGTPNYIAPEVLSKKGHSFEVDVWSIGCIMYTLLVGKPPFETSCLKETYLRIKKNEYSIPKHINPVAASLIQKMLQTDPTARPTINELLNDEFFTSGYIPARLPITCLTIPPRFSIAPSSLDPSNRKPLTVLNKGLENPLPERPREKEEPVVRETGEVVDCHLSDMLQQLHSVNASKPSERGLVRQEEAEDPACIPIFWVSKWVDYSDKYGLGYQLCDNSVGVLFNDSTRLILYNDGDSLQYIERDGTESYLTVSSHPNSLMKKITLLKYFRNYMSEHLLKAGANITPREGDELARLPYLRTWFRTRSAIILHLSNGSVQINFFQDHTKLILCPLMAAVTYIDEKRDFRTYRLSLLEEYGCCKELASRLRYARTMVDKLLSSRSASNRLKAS
Chain of Protein cereblon/Serine/threonine-protein kinase PLK1 (Homo sapiens) (Q96SW2 whole entry partner): as the sequence (Q96SW2 whole entry, looked up) above

## O=C1CCC(N2C(=O)c3cccc(NCCCCCC4CCN(CCNC(=O)c5cc6c(o5)C(=O)c5ccccc5C6=O)CC4)c3C2=O)C(=O)N1 (stereo not drawn)
[1]
  log2FC: -0.9
[2]
  log2FC: 0.62
BXPC-3 [3]
  IC50: 800 nM
[4]
  log2FC: 1.58
[5]
  inhibition: Active
[6]
  log2FC: -0.73
BXPC-3 [7]
  Activity: Active
[8]
  log2FC: 0.77
[9]
  log2FC: -0.59
[10]
  DC50: 80 nM
MIA PaCa-2
  Activity: inactive
[11]
  log2FC: -0.78
[12]
  log2FC: -0.78
[13]
  log2FC: 1.24
[14]
  log2FC: 0.76
[15]
  log2FC: -1.25
[16]
  log2FC: -0.63
[17]
  Activity: Active
[18]
  log2FC: -0.82
[19]
  log2FC: -0.66
[20]
  log2FC: -0.62
[21]
  log2FC: -0.96
[22]
  log2FC: -0.63
